Test results as given in publication PMC4033650 (ACS Chemical Biology, 2014).
Where two headings read alike, the source gives them in different places. Positions of bridges follow the written chain, without caps; N, C: chain ends. Non-standard residues stand in square brackets, D forms with d. Residues, ends and D or L forms follow the SMILES beside them. *: point of attachment. Gly(octyl) = CCCCCCCC[C@H](N)C(=O)O; Octanoyl = CCCCCCCC(=O)*; Dab = NCC[C@H](N)C(=O)O

What was measured:
[1] = tested on: polymyxin-resistant clinical isolates of P. aeruginosa, A. baumannii, and K. pneumoniae; assay: MIC screen against polymyxin-resistant Gram-negative clinical isolates; assay type: cell-based; conditions: for MICs: polymyxin-resistant clinical isolates of P. aeruginosa, A. baumannii, K. pneumoniae
Outline: (§1)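 Broth microdilution in cation-adjusted Mueller–Hinton broth. […] Plates were incubated 18–20 h at 37 °C. MIC was taken as the lowest concentration inhibiting visible growth.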

[2] = tested on: panel of ATCC and clinical isolates; assay: MIC in the presence of Mg2+; assay type: cell-based; conditions: addition of 16 mM of Mg2+; data not shown
Outline: as §1

purified LPS = assay: Dansyl-polymyxin LPS displacement binding assay
Outline: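 LPS was purified from bacteria, and its molar concentration was set by the purpald Kdo assay. Test compound binding to LPS was read as displacement of a synthetic dansyl-polymyxin probe, using the group's published protocol.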

[3] = tested on: polymyxin-resistant clinical isolate of P. aeruginosa; assay: Neutropenic mouse lung infection model; assay type: in vivo; conditions: 24 h after single-dose treatment (40 mg/kg); inoculum 5.42 ± 0.54 log CFU/lung
Outline: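 The model used neutropenic mice with lung infection, following the group's earlier protocol. One polymyxin-susceptible and one polymyxin-resistant P. aeruginosa strain were used. Lung bacterial burden was counted at 0 and 24 h after treatment.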

[4] = Pharmacokinetics after single-dose intravenous administration in rats; conditions: rat, in vivo
[5] = Tolerability after bolus dose in rats; assay type: in vivo, rat; conditions: intravenous bolus, 0.75 mg/kg
[6] = Tolerability after bolus dose in mice; assay type: in vivo, mouse; conditions: subcutaneous bolus, 40 mg/kg
[7] = Plasma protein binding by equilibrium dialysis; assay type: in vitro ADME; conditions: pooled healthy human plasma
human red blood cells = assay: Hemolysis of human red blood cells; assay type: cell-based; conditions: concentrations up to 32 mg/L
[8] = Nephrotoxicity in mice, kidney histopathology; assay type: in vivo, mouse; conditions: subcutaneous, accumulated dose 105 mg/kg
Outline: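 Mice (three groups, n = 3) received subcutaneous injections over 3–4 days to an accumulated 105 mg/kg of test compound or polymyxin B sulfate, with a saline control. Kidneys were formalin-fixed (10%) and sectioned through cortex, medulla and papilla, then stained and graded: grade 1 (mild tubular damage) = 1, grade 2 (severe, necrosis) = 4, grade 3 (cortical necrosis/infarction) = 10.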

[9] = tested on: polymyxin-resistant clinical P. aeruginosa isolate; assay: MIC by broth microdilution, polymyxin-resistant P. aeruginosa isolate; assay type: cell-based, Pseudomonas aeruginosa
Outline: (§2)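 Broth microdilution was run in cation-adjusted Mueller–Hinton broth in polypropylene plates. The inoculum was about 10^6 cfu/mL, mixed 1:1 with broth containing test compound (0 to 128 mg/L). Plates were incubated 18–20 h at 37 °C. MIC was the lowest concentration with no visible growth.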

[10] = tested on: polymyxin-susceptible P. aeruginosa ATCC 27853; assay: MIC by broth microdilution, P. aeruginosa ATCC 27853; assay type: cell-based, Pseudomonas aeruginosa
Outline: as §2

[11] = tested on: polymyxin-resistant clinical P. aeruginosa isolate; assay: Static time-kill, polymyxin-resistant P. aeruginosa isolate; assay type: cell-based, Pseudomonas aeruginosa; conditions: 32 mg/L
[12] = rats ref 23; cited from earlier work

Compound | antimicrobial activity ([1]; panel of polymyxin-resistant Gram-negative clinical isolates) | increase in MICs on addition of Mg2+ [2] [fold] | higher LPS binding affinity compared to PMB and colistin (purified LPS) | bacterial burden in the lungs [3] [log CFU/lung] | Vd [4] [L/kg] | clearance [4] [mL/min/kg] | half-life [4] [h] | adverse effects [5] | adverse effects [6] | MICs [1] [mg/L] | plasma protein binding (bound) [7] [%] | hemolysis of human red blood cells (human red blood cells) | histological grade of kidney lesions [8] | MIC [9] [µg/mL] | MIC [10] [µg/mL] | bacterial killing in time-kill [11] | half-life [12] [h] | total clearance [12] [mL/min/kg] | volume of distribution [12] [L/kg]
CCCCCCCC[C@@H]1NC(=O)[C@@H](Cc2ccccc2)NC(=O)[C@H](CCN)NC(=O)[C@@H](NC(=O)[C@H](CCN)NC(=O)[C@@H](NC(=O)[C@H](CCN)NC(=O)CCCCCCC)[C@@H](C)O)CCNC(=O)[C@H]([C@@H](C)O)NC(=O)[C@H](CCN)NC(=O)[C@H](CCN)NC1=O [FADDI-002] (Octanoyl-[Dab]T[Dab][Dab][Dab][dF][Gly(octyl)][Dab][Dab]T; lactam 4-C) | potent antimicrobial activity | ≤ 2 | up to 27.1 fold | 4.75 ± 0.80 | 0.195 to 0.313 | 0.66 to 1.3 | 2.77 to 3.4 | no adverse effects were observed | no adverse effects were observed | – | – | – | – | – | – | – | – | – | –
Polymyxin B [PMB] | – | 16 | – | – | – | – | – | – | – | > 128 | ~51 | no detectable hemolysis | grade 1 | – | – | – | – | – | –
colistin | – | – | – | 6.71 ± 0.46 | – | – | – | – | – | > 128 | – | no detectable hemolysis | – | > 128 | 1 | no killing was observed | 1.24 | 5.2 | 0.496
